Compounds with a hit are over-represented: about 11% of the library has one in this group of screens.
L major viab: inhibitors of Leishmania major promastigote growth; actives 9% (n = 200,000); inhibition, % at 10 µM; Leishmania major promastigotes, resazurin fluorescence viability;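 further: promastigotes grown with compound for 44 hours at 28 °C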
WT yeast gro inh: growth inhibition of WT yeast, mitochondrial fusion screen | inhibition, % at 10 µM | AID 1362 | actives 2.1% (n = 190,000) | mitochondrial fusion phenotypic screen, WT strain; in the data active means inhibition above about 58%; tested in S. cerevisiae
G6PDH counter: inhibits Leuconostoc G6PDH, flagging false hits in G6PDH-based assays; Purified L. mesenteroides G6PDH, diaphorase/resazurin coupled fluorescence, 45 min; inhibition, % at 5 µM; actives 0.12% (n = 200,000); AID 1020
Diaphorase act: counter-screen for diaphorase-based assays: diaphorase activators and chemical reducers; Diaphorase/resazurin coupled assay, resorufin fluorescence, 16 min; hits give high values; 1 = vehicle wells, 0 = NADH-free wells; activation factor at 20 µM; actives 0.005% (n = 190,000); AID 1229;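 active means diaphorase activity raised at least twofold by the compound at 20 µM; inactive means activation factor below 2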
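Material: Purified diaphorase enzyme from Clostridium kluyveri | Buffer or medium: 50 mM HEPES pH 7.4 with 4.542 mM MgCl2, 0.005% Tween 20 | Times: 16 min enzyme reaction, ambient temperature | Signal: Red resorufin fluorescence at 544/590 nm excitation/emission | Measure: Increased resorufin signal from activators or reducing compounds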
Diaphorase inh: diaphorase inhibition or chemical oxidation counter-screen | diaphorase resazurin-to-resorufin fluorescence, NADH, 16 min; bacterial (C. kluyveri) enzyme, not human | inhibition, % at 20 µM | actives 0.69% (n = 190,000) | AID 1217;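 active means primary screen inhibition at 20 µM above a set limit, cut at about 50% in these data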
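System: Diaphorase enzyme from Clostridium kluyveri | Amount: Enzyme working solution with 0.14 U/mL diaphorase | Benchmarks: No-NADH positive control and DMSO neutral control | Signal: Fluorescence of resorufin formed from resazurin, Ex 544/Em 590 nm | Schedule: 16-min room-temperature incubation before reading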
Lmaj promast 1uM: L. major promastigote growth inhibition, 1 uM repeat; shares compounds with L major viab; resazurin fluorescence, 48 h; inhibition, % at 1 µM; actives 13% (n = 1,100);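 active means inhibition above about 50% in both repeat tests, limit read from the data; inconclusive means one repeat under the set limit, the other over it; inactive means both repeats under the set limit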
Large screens that a line does not name were inactive (follow-up assays come after a bar, where shown). Unless noted, no stated cut-off is given here; in the data, active means inhibition above about 50%; inactive means the rest.

CCCCNC(=S)N(Cc1c(C)noc1C)c1ccccc1	none
Cc1ccc(C(=O)N2CCN(C(=O)c3ccc(C)cc3)C2)cc1	none
CCN(CC)c1ccc(CN2CCCCCC2)cc1	L major viab 89.8 | Lmaj promast 1uM inactive
CC(C)(C)NCC(O)(c1ccc(Cl)cc1)c1ccc(Cl)cc1	none
O=[N+]([O-])c1ncn(Cc2c(Cl)cccc2Cl)n1	none
CCOC(=O)c1c(NC(=O)Cn2cnc([N+](=O)[O-])n2)sc(C)c1C	L major viab 52 | Lmaj promast 1uM inactive
O=C(NCCC(c1ccccc1)c1ccccc1)c1ccc(Br)o1	L major viab 59 | Lmaj promast 1uM inactive
Cc1nnc(N2CCCCC2)c2ccccc12	L major viab 52.5 | Lmaj promast 1uM inactive
C=C(C)C1Cc2c(C)nn(-c3cccc4ccccc34)c2C1 (centres undefined)	L major viab 61.3, WT yeast gro inh 85.7 | Lmaj promast 1uM inactive
CC(=O)n1nc(-c2ccccc2)nc1NCc1ccc(N(C)C)cc1	none
C=CCN(CC=C)C(=O)C(=O)c1cc(C)n(-c2ccc([N+](=O)[O-])cc2)c1C	L major viab 97.5 | Lmaj promast 1uM inactive
O=C(Nc1nc(-c2cccc([N+](=O)[O-])c2)cs1)C(c1ccccc1)c1ccccc1	L major viab 59 | Lmaj promast 1uM inactive
CCN(CC)c1ccc(-c2nn3c(-c4n[nH]c5c4CCC5)nnc3s2)cc1	L major viab 62.0 | Lmaj promast 1uM inactive
Cc1ccc(-c2csc3ncnc(Sc4nnc(CN5CCCCCC5=O)o4)c23)cc1	L major viab 99 | Lmaj promast 1uM inactive
CC(C)N1CCC(N2CCN(Cc3cc(F)ccc3-n3cccn3)CC2CCO)CC1 (centres undefined)	none
CC12CCC(C(=O)N(CCCN3CCN(Cc4ccccc4)CC3)C1=O)C2(C)C (centres undefined)	L major viab 95 | Lmaj promast 1uM 68
Cc1cc(Nc2ccc([N+](=O)[O-])cc2)nc2ccccc12	none
Cc1nc(C/C(=N\Nc2ccccc2)c2ccc(O)cc2O)cs1	none
Cc1[nH]nc(SCC(=O)N(C)c2ccccc2)c1[N+](=O)[O-]	none
CCCCOc1ccc(NC(=S)Nc2cc(C)nc(SCCCC)n2)cc1	none
O=S(=O)(Cc1ccc(Cl)cc1)c1ccccc1-c1nnc(-c2ccc(Cl)cc2)o1	none
CCCCSc1nnc(-c2ccc(C)cc2)c2ccccc12	L major viab 91.3, WT yeast gro inh 78.0 | Lmaj promast 1uM inactive
CN(Cc1ccccc1)Cc1nc2c(c(=O)n(C)c(=O)n2C)n1Cc1ccc(F)cc1	none
Cc1ccc(C2CC(=O)c3cnn(-c4nc(C)cc(C)n4)c3C2)cc1 (centres undefined)	L major viab 75 | Lmaj promast 1uM inactive
Cc1nn(C)c(C(=O)Nc2ccc(Cl)c([N+](=O)[O-])c2)c1Cl	none
O=C(NCc1ccccc1)c1ccc2nc(-c3ccco3)c(-c3ccco3)nc2c1	none
CN(C)S(=O)(=O)c1cccc(NC(=O)CN2C(=O)C3C4C=CC(C4)C3C2=O)c1 (centres undefined)	none
CCC(C)(c1nnnn1-c1c(C)cccc1C)N(N=O)c1ccccc1Cl (centres undefined)	L major viab 100 | Lmaj promast 1uM 95
CC(C)(C)c1ccc(-c2nc(C=O)c3ccccn23)cc1	L major viab 63.2 | Lmaj promast 1uM inactive
Cc1nnc2n(Cc3ccccc3)c(=O)c3c4c(sc3n12)CN(Cc1ccccc1)CC4	none (no result: L major viab, WT yeast gro inh)
CCc1nc2ccccc2c2nc3ccccc3n12	L major viab 87 | Lmaj promast 1uM inactive
Cc1ccc(/C=C2\CCCC3=C2NC(=S)NC3c2ccc(C)cc2)cc1 (centres undefined)	none
Cc1ccc(-c2nnc(N3CCN(c4ccccn4)CC3)c3ccccc23)cc1	L major viab 90.6 | Lmaj promast 1uM inactive
CCc1ccc(N2C(=O)c3cc(N4CCOCC4)c([N+](=O)[O-])cc3C2=O)cc1	none
CC(C)(C)NC(=O)c1cccc(NC(=O)c2ccco2)c1	none
N#CCCN(Cc1cccnc1)S(=O)(=O)c1ccc(S(=O)(=O)N2CCCCCC2)cc1	none
CCNC(=S)N(Cc1c(C)noc1C)c1ccccc1	L major viab 51 | Lmaj promast 1uM inactive
COc1cc(NC(=O)c2ncn[nH]2)cc(OC)c1OC	none
O=C(CCc1nc2ccccc2c(=O)[nH]1)OCc1ccc(Cl)cc1Cl	none
COC(=O)c1ccc(Cn2cnc3c(cnn3-c3ccc(Cl)cc3)c2=O)o1	none
FC(F)(F)c1nc(-c2ccncc2)ncc1-c1nnnn1-c1ccccc1	L major viab 60.7 | Lmaj promast 1uM inactive
CCn1c(SCC(=O)N2CCOCC2)nc2oc3c(Cl)cc(Cl)cc3c(=O)c2c1=O	L major viab 72.2 | Lmaj promast 1uM inactive
Nc1nc(-c2ccco2)c(-c2ccco2)s1	none
Cc1cc(C)c(S(=O)(=O)c2c(C)cccc2C)c(OCC(C)C)n1	L major viab 96 | Lmaj promast 1uM inconclusive
CCn1cc(C(=O)NC(C)C23CC4CC(CC(C4)C2)C3)cn1 (centres undefined)	none
C=CCc1c(C)nc(SC)nc1Nc1ccc(C)cc1	L major viab 97 | Lmaj promast 1uM inactive
CC(NC(=O)C1CCCN(S(=O)(=O)c2cnc[nH]2)C1)c1ccccc1 (centres undefined)	none
CSc1nc(C)c2c(c1C#N)CCCC2	L major viab 62.5 | Lmaj promast 1uM inactive
COc1ccccc1OC1OC2COC(c3ccco3)OC2C(O)C1NC(C)=O (centres undefined)	L major viab 65 | Lmaj promast 1uM inactive
CCOC(=O)c1c2c(n(C)c1C)C(=O)C(=O)c1ccc(Br)cc1-2	L major viab 100 (no result: WT yeast gro inh, G6PDH counter, Diaphorase act, Diaphorase inh) | Lmaj promast 1uM 98
Cc1cc(C)n(Cc2ccccc2)c(=O)c1S(=O)(=O)c1ccccc1	none
CCOC(=O)c1cnc2c(OC)cccc2c1Nc1ccc2c(c1)OCCO2	L major viab 53 | Lmaj promast 1uM inactive
Cc1nn(Cc2ccc(Cl)cc2)c(=O)n1N(C)c1ncc(C(F)(F)F)cc1Cl	L major viab 93.6 | Lmaj promast 1uM inactive
CC(C)Cn1c(N)c(C(=O)CSc2ccccc2)c(=O)n(C)c1=O	L major viab 51 | Lmaj promast 1uM inactive
Cc1sc(N)c(C#N)c1C	L major viab 51.4 | Lmaj promast 1uM inactive
CCOc1ccc(NC(=O)c2ccco2)cc1	none
CCN(CC)CCOC(=O)C12CC3CC(CC(C3)C1)C2	L major viab 97 | Lmaj promast 1uM inactive
O=C1/C(=C/c2ccc(O)cc2)SC(=S)N1Cc1cccnc1	L major viab 60.2 | Lmaj promast 1uM inactive
COc1ccc(C2C(C#N)=C(N)Oc3c2ccc2cccnc32)cc1OC (centres undefined)	none
COc1ccccc1Oc1cc(C#N)c(C#N)cc1-n1nnc2ccccc21	L major viab 98.0 | Lmaj promast 1uM inactive
O=C(CSc1nc2ccccc2[nH]1)N1CCN(c2ccc(F)cc2)CC1	L major viab 58 | Lmaj promast 1uM inactive

Source: PubChem
